Experimental data published in ChEMBL document CHEMBL6177921, “Enhancing the antimycobacterial efficacy of pyridine-4-carbohydrazide: linkage to additional antimicrobial agents via oxocarboxylic acids” (RSC Med Chem, 2025).
≈ marks a conversion by molar mass, not a printed value.

Assays:
[1] = Hemolytic activity in human Red blood cells assessed as effect of lipid bilayer membrane incubated for 1 hr by absorbance based spectrophotometric analysis; assay type: toxicity, cell-based; details: erythrocyte
Outline: (§1)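 Human erythrocyte suspension mixed 1:1 with compound in Hartmann's solution at final 125 μM, final DMSO 1.0% (v/v), 37 °C for 1 h. After centrifugation, released haemoglobin in the supernatant was read at 405 nm. Negative control was hRBCs with 1.0% DMSO; positive control was hRBCs sonicated for 1 min.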

[2] = system: Mycobacterium tuberculosis; experiment: Antimycobacterial activity against Mycobacterium tuberculosis H37Rv CNCTC 331/88 assessed as bacterial growth inhibition incubated for 21 days by two fold serial dilution method; assay type: functional; details: H37Rv CNCTC 331/88, 504 h, time 21 day
Mycobacterium kansasii [3] = experiment: Antimycobacterial activity against multi-drug resistant Mycobacterium kansasii clinical isolate CNCTC 6509/96 assessed as bacterial growth inhibition incubated for 21 days by two-fold serial dilution method; assay type: functional; details: CNCTC 6509/96, 504 h, time 21 day
Outline: (§2)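 M. kansasii clinical isolate 6509/96 (stock dilution 10−4) in Šula's semisynthetic liquid medium; two-fold serial dilutions 1000 to 1 μM, DMSO final 1.0% v/v; final load 1.5 × 10^5 CFU mL−1; MIC read visually as complete growth inhibition at 7, 14 and 21 days.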

Mycobacterium avium [4] = experiment: Antimycobacterial activity against INH/RIF/rifabutin/OFX/EMB resistant Mycobacterium avium CNCTC 330/88 assessed as bacterial growth inhibition incubated for 21 days by two-fold serial dilution method; assay type: functional; details: CNCTC 330/88, 504 h, time 21 day
Outline: (§3)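 M. avium CNCTC 330/88 (stock suspension dilution 10−5) grown in Šula's semisynthetic liquid medium; two-fold serial dilutions 1000 to 1 μM from DMSO stocks (final DMSO 1.0% v/v); final load 1.5 × 10^5 CFU mL−1; MIC read visually as lowest concentration giving complete growth inhibition after 14 and 21 days.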

Mycobacterium kansasii [5] = experiment: Antimycobacterial activity against multi-drug resistant Mycobacterium kansasii CNCTC 6509/96 clinical isolate assessed as bacterial growth inhibition incubated for 14 days by two-fold serial dilution method; assay type: functional; details: CNCTC 6509/96, 336 h, time 14 day; outline: as §2
Mycobacterium kansasii [6] = experiment: Antimycobacterial activity against INH/RIF/rifabutin/OFX/EMB Mycobacterium kansasii CNCTC 6509/96 clinical isolate assessed as bacterial growth inhibition incubated for 7 days by two-fold serial dilution method; assay type: functional; details: CNCTC 6509/96, 168 h, time 7 day
Outline: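 Šula's liquid semisynthetic medium; M. kansasii clinical isolate 6509/96 used at stock dilution 10−4, final ~1.5 × 10^5 CFU mL−1. Two-fold dilutions ran 1000–1 μM with final DMSO 1.0% (v/v). MIC was read visually as complete growth inhibition after 7, 14 and 21 days.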

[7] = system: Mycobacterium tuberculosis; experiment: Antimycobacterial activity against multidrug sensitive Mycobacterium tuberculosis H37Rv CNCTC 331/88 assessed as bacterial growth inhibition incubated for 14 days by two-fold serial dilution method; assay type: functional; details: H37Rv CNCTC 331/88, 336 h, time 14 day
Mycobacterium avium [8] = experiment: Antimycobacterial activity against INH/RIF/rifabutin/OFX/EMB resistant Mycobacterium avium CNCTC 330/88 assessed as bacterial growth inhibition incubated for 14 days by two-fold serial dilution method; assay type: functional; details: CNCTC 330/88, 336 h, time 14 day; outline: as §3
Pichia kudriavzevii [9] = experiment: Antifungal activity against Candida krusei CCM 8271 measured after 24 to 48 hrs by microdilution broth method; assay type: functional; details: time 24-48 hrs
Outline: (§4)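 Yeast broth microdilution per EUCAST, slightly modified. Medium was RPMI-1640 with 2% glucose, MOPS-buffered to pH 7.0. Compounds were tested at 0.98–500 μM with final DMSO ≤1.0% (v/v). Inoculum came from 18–24 h cultures, final ~1–5 × 10^5 CFU mL−1. Plates were incubated statically, dark and humidified, at 35 ± 2 °C. MIC was read visually at 24 and 48 h (no visible growth).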

Candida tropicalis [10] = experiment: Antifungal activity against Candida tropicalis ATCC 750 measured after 24 to 48 hrs by microdilution broth method; assay type: functional; details: time 24-48 hrs; outline: as §4
Candida albicans [11] = experiment: Antifungal activity against Candida albicans CCM 8320 measured after 24 to 48 hrs by microdilution broth method; assay type: functional; details: time 24-48 hrs; outline: as §4
Lichtheimia corymbifera = experiment: Antifungal activity against Lichtheimia corymbifera CCM 8077 measured after 24 to 48 hrs by microdilution broth method; assay type: functional; details: time 24-48 hrs
Outline: (§5)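 Filamentous fungi tested by broth microdilution per EUCAST with minor changes. Compounds were tested at 0.98–500 μM with final DMSO ≤1.0% (v/v). Plates were incubated statically, dark and humidified, at 35 ± 2 °C for 24 and 48 h. MIC was the lowest concentration showing no visible growth.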

Candida albicans [12] = experiment: Antifungal activity against Candida albicans ATCC 24443 measured after 24 to 48 hrs by microdilution broth method; assay type: functional; details: time 24-48 hrs; outline: as §4
Pichia kudriavzevii [13] = experiment: Antifungal activity against Candida krusei ATCC 6258 measured after 24 to 48 hrs by microdilution broth method; assay type: functional; details: time 24-48 hrs; outline: as §4
[14] = system: Trichophyton interdigitale; experiment: Antifungal activity against Trichophyton interdigitale ATCC 9533 measured after 24 to 48 hrs by microdilution broth method; assay type: functional; details: time 24-48 hrs
Aspergillus flavus = experiment: Antifungal activity against Aspergillus flavus CCM 8363 measured after 24 to 48 hrs by microdilution broth method; assay type: functional; details: time 24-48 hrs; outline: as §5
Candida parapsilosis [15] = experiment: Antifungal activity against Candida parapsilosis ATCC 22019 measured after 24 to 48 hrs by microdilution broth method; assay type: functional; details: Lodderomyces parapsilosis, time 24-48 hrs; outline: as §4
Candida parapsilosis [16] = experiment: Antifungal activity against Candida parapsilosis CCM 8260 measured after 24 to 48 hrs by microdilution broth method; assay type: functional; details: Lodderomyces parapsilosis, time 24-48 hrs; outline: as §4
[17] = system: Trichophyton interdigitale; experiment: Antifungal activity against Trichophyton interdigitale CCM 8377 measured after 24 to 48 hrs by microdilution broth method; assay type: functional; details: time 24-48 hrs
Candida tropicalis [18] = experiment: Antifungal activity against Candida tropicalis CCM 8264 measured after 24 to 48 hrs by microdilution broth method; assay type: functional; details: time 24-48 hrs; outline: as §4
Aspergillus fumigatus = experiment: Antifungal activity against Aspergillus fumigatus ATCC 204305 measured after 24 to 48 hrs by microdilution broth method; assay type: functional; details: time 24-48 hrs; outline: as §5
[19] = Hemolytic activity in human Red blood cells assessed as hemolysis rate incubated for 1 hr by absorbance based spectrophotometric analysis relative to control; assay type: toxicity, cell-based, Erythrocyte; details: read-out: Activity; outline: as §1
[20] = system: Staphylococcus epidermidis; experiment: Antibacterial activity against Staphylococcus epidermidis ATCC 12228 assessed as bacterial growth inhibition incubated for 24 to 48 hrs by broth microdilution method; assay type: functional; details: time 24-48 hrs
Outline: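 Broth microdilution in cation-adjusted Mueller-Hinton broth, adapted from EUCAST. Compounds were tested at 0.98–500 μM with final DMSO ≤1.0% (v/v). Inoculum came from 16–24 h cultures, final ~5 × 10^5 CFU mL−1. Plates were incubated statically, dark and humidified, at 35 ± 2 °C. MIC was read by eye at 24 and 48 h as the lowest concentration with no visible growth.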

Staphylococcus aureus = experiment: Antibacterial activity against methicillin-resistant Staphylococcus aureus ATCC 43300 assessed as bacterial growth inhibition incubated for 24 to 48 hrs by broth microdilution method; assay type: functional; details: time 24-48 hrs
Outline: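 Broth microdilution per EUCAST with slight modification in cation-adjusted Mueller-Hinton broth; compounds from DMSO stocks (final DMSO ≤1.0% v/v), 0.98–500 μM; final inoculum about 5 × 10^5 CFU mL−1 from 16–24 h cultures; static incubation in dark, humidified air at 35 ± 2 °C; MIC read by eye at 24 and 48 h as lowest concentration without visible growth.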

Compound | MIC [2] [µM] | MIC (Mycobacterium kansasii [3]) [µM] | MIC (Mycobacterium avium [4]) [µM] | MIC (Mycobacterium kansasii [5]) [µM] | MIC (Mycobacterium kansasii [6]) [µM] | MIC [7] [µM] | MIC (Mycobacterium avium [8]) [µM] | hemolysis at 1 h [19] [%] | also measured
COc1nc2ccc(Br)cc2cc1[C@@H](c1ccccc1)[C@@](O)(CCN(C)C)c1cccc2ccccc12 [BEDAQUILINE] | – | – | – | – | – | – | – | – | Activity [1]: Toxic
C/C(=N\NC(=O)c1ccncc1)C(=O)Nc1ccc(Sc2ccc([N+](=O)[O-])cc2)cc1 | 0.25 (≈ 0.109 µg/mL) | 2 (≈ 0.871 µg/mL) | 500 (≈ 218 µg/mL) | 1 (≈ 0.435 µg/mL) | 1 (≈ 0.435 µg/mL) | 0.25 (≈ 0.109 µg/mL) | 500 (≈ 218 µg/mL) | – | Activity [1]: Non-toxic
C/C(=N\NC(=O)c1ccncc1)C(=O)Nc1ccc(Oc2ccccc2)cc1 | 0.25 (≈ 0.0936 µg/mL) | 2 (≈ 0.749 µg/mL) | 500 (≈ 187 µg/mL) | ≤ 1 | ≤ 1 | 0.25 (≈ 0.0936 µg/mL) | 500 (≈ 187 µg/mL) | – | MIC (Pichia kudriavzevii [9]): > 500 µM; Activity [1]: Non-toxic; MIC (Candida tropicalis [10]): > 500 µM; MIC (Candida albicans [11]): > 500 µM; MIC (Lichtheimia corymbifera): > 500 µM; MIC (Candida albicans [12]): > 500 µM; MIC (Pichia kudriavzevii [13]): > 500 µM; MIC [14]: > 500 µM; MIC (Aspergillus flavus): > 500 µM; MIC (Candida parapsilosis [15]): > 500 µM; MIC (Candida parapsilosis [16]): > 500 µM; MIC [17]: > 500 µM; MIC (Candida tropicalis [18]): > 500 µM; MIC (Aspergillus fumigatus): > 500 µM
NNC(=O)c1ccncc1 [ISONIAZID] | 1 (≈ 0.137 µg/mL) | 16 (≈ 2.19 µg/mL) | > 250 | 8 (≈ 1.1 µg/mL) | 8 (≈ 1.1 µg/mL) | 1 (≈ 0.137 µg/mL) | > 250 | 0.01 | –
CO[C@H]1/C=C/O[C@@]2(C)Oc3c(C)c(O)c4c(O)c(c(/C=N/N5CCN(C)CC5)c(O)c4c3C2=O)NC(=O)/C(C)=C\C=C\[C@H](C)[C@H](O)[C@@H](C)[C@@H](O)[C@@H](C)[C@H](OC(C)=O)[C@@H]1C [RIFAMPIN] | – | – | – | – | – | – | – | 0.01 | –
COC(=O)c1ccc(NC(=O)/C(C)=N/NC(=O)c2ccncc2)cc1O | 0.5 (≈ 0.178 µg/mL) | 16 (≈ 5.7 µg/mL) | ≥ 1000 | 16 (≈ 5.7 µg/mL) | 8 (≈ 2.85 µg/mL) | 0.5 (≈ 0.178 µg/mL) | ≥ 1000 | – | MIC [20]: 125 µM (≈ 44.5 µg/mL)
C/C(=N\NC(=O)c1ccncc1)C(=O)NNC(=O)c1ccncc1 | 0.5 (≈ 0.163 µg/mL) | 16 (≈ 5.22 µg/mL) | 500 (≈ 163 µg/mL) | 16 (≈ 5.22 µg/mL) | 8 (≈ 2.61 µg/mL) | 0.25 (≈ 0.0816 µg/mL) | 500 (≈ 163 µg/mL) | – | MIC (Staphylococcus aureus): 500 µM (≈ 163 µg/mL); MIC [20]: 250 µM (≈ 81.6 µg/mL)
CC[C@@H](CO)NCCN[C@@H](CC)CO [ETHAMBUTOL] | – | – | – | – | – | – | – | 0.01 | –
C/C(=N\NC(=O)c1ccncc1)C(=O)Nc1ccc(-c2ccccc2)cc1 | ≤ 0.25 | 16 (≈ 5.73 µg/mL) | > 250 | 8 (≈ 2.87 µg/mL) | 8 (≈ 2.87 µg/mL) | ≤ 0.25 | > 250 | 0.01 | –
NC(=O)c1cnccn1 [PYRAZINAMIDE] | – | – | – | – | – | – | – | 0.01 | –
C/C(=N\NC(=O)c1ccncc1)C(=O)NNC(N)=S | 2 (≈ 0.561 µg/mL) | 32 (≈ 8.97 µg/mL) | 1000 (≈ 280 µg/mL) | 32 (≈ 8.97 µg/mL) | 16 (≈ 4.49 µg/mL) | 1 (≈ 0.28 µg/mL) | 1000 (≈ 280 µg/mL) | – | MIC [20]: 125 µM (≈ 35 µg/mL)
